Data from ChEMBL document CHEMBL1641555, “Asymmetric synthesis of phenanthroindolizidine alkaloids with hydroxyl group at the C14 position and evaluation of their antitumor activities” (Bioorg Med Chem Lett, 2011).

Columns and labels:
[1] = test system: KB; assay: Cytotoxicity against human KB cells after 96 hrs by WST-8 assay; assay type: functional, cell-based
Procedure, shortened: (§1)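 KB, A549 and HT-29 cells in exponential growth were seeded at 10³ cells/well. Serially diluted compounds were added the following day and incubated for 96 h. WST-8 reagent was then added for 1 h at 37 °C, and viability was read as absorbance at 450 nm.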

[2] = test system: HT-29; assay: Cytotoxicity against human HT-29 cells after 96 hrs by WST-8 assay; assay type: functional, cell-based; settings: HT-29, 96 h; procedure, shortened: as §1
[3] = test system: A549; assay: Cytotoxicity against human A549 cells after 96 hrs by WST-8 assay; assay type: functional, cell-based; settings: A549, 96 h; procedure, shortened: as §1
[4] = Antitumor activity against mouse Meth-A cells xenografted in BALB/c mouse assessed as tumor growth inhibition at 50 mg/kg, iv administered on day 1, 5, and 9 measured after 21 days relative to control; assay type: functional
Procedure, shortened: (§2)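 Meth A sarcoma cells, 2.5 × 10⁵ per mouse, implanted sc in 7-wk-old male BALB/c mice, 5 per group. Compound given iv on days 1, 5 and 9. Tumors excised and weighed on day 21 after inoculation. Inhibition rate (%) = [1 − (mean tumor weight treated)/(mean tumor weight control)] × 100.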

[5] = Antitumor activity against mouse Meth-A cells xenografted in BALB/c mouse assessed as tumor growth inhibition at 25 mg/kg, iv administered on day 1, 5, and 9 measured after 21 days relative to control; assay type: functional; procedure, shortened: as §2
[6] = test system: Mus musculus; assay: Toxicity in mouse Meth-A cells xenografted BALB/c mouse assessed as mortality at 25 mg/kg, iv; assay type: organism-based; design: dose 25 mg/kg, route intravenous; settings: in vivo
Procedure, shortened: (§3)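 Meth A sarcoma cells, 2.5 × 10⁵ per mouse, inoculated sc into 7-week-old male BALB/c mice, 5 per group. Samples given iv on days 1, 5 and 9. Animals followed to day 21 after tumor inoculation, when tumors were weighed.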

[7] = test system: Mus musculus; assay: Toxicity in mouse Meth-A cells xenografted BALB/c mouse assessed as mortality at 50 mg/kg, iv; assay type: organism-based; design: dose 50 mg/kg, route intravenous; settings: in vivo; procedure, shortened: as §3
[8] = test system: Mus musculus; assay: Toxicity in mouse Meth-A cells xenografted BALB/c mouse assessed as mortality at 100 mg/kg, iv; assay type: organism-based; design: dose 100 mg/kg, route intravenous; settings: in vivo; procedure, shortened: as §3

SMILES | IC50 [1] | IC50 [2] | IC50 [3] | inhibition in vivo at 50 mg/kg [4] | inhibition in vivo at 25 mg/kg [5] | Activity [6] | Activity [7] | Activity [8]
COc1cc2c3c(c4cc(O)ccc4c2cc1OC)[C@H](O)[C@@H]1CCCN1C3 | 43.8 nM | 6.8 nM | 4.7 nM |  |  |  |  | 
COc1cc2c3c(c4cccc(O)c4c2cc1OC)[C@H](O)[C@@H]1CCCN1C3 | 1.4 nM | 82.1 nM | 3.3 nM |  |  |  |  | 
COc1cc2c3c(c4ccc(O)cc4c2cc1OC)[C@@H](O)[C@H]1CCCN1C3 | 3 nM | 12.5 nM | 10.9 nM | 12.5% | 7.2% | Non-toxic | Non-toxic | 
COc1ccc2c3c(c4cc(OC)c(OC)cc4c2c1)CN1CCC[C@H]1[C@H]3O | 4.2 nM | 2.1 nM | 0.3 nM |  | 4.3% |  | Non-toxic | 
COc1ccc2c3c(c4cc(OC)c(OC)cc4c2c1)CN1CCC[C@@H]1[C@@H]3O | 47.4 nM | 20.8 nM | 15.5 nM |  |  |  |  | 
COc1cc2c3c(c4ccccc4c2cc1OC)[C@H](O)[C@@H]1CCCN1C3 | 17.5 nM | 10.6 nM | 7.4 nM |  |  |  |  | 
COc1cc2c3c(c4ccccc4c2cc1OC)[C@@H](O)[C@H]1CCCN1C3 | 2030 nM | 584 nM | 604 nM |  |  |  |  | 
CCc1ccc2c3c(c4cc(OC)c(OC)cc4c2c1)CN1CCC[C@H]1[C@H]3O | 180 nM | 135 nM | 559 nM |  |  |  |  | 
CCc1ccc2c3c(c4cc(OC)c(OC)cc4c2c1)CN1CCC[C@@H]1[C@@H]3O | 1590 nM | 320 nM | 268 nM |  |  |  |  | 
COc1cc2c3c(c4ccc(F)cc4c2cc1OC)[C@H](O)[C@@H]1CCCN1C3 | 49 nM | 19.6 nM | 11.2 nM |  |  |  |  | 
COc1cc2c3c(c4ccc(F)cc4c2cc1OC)[C@@H](O)[C@H]1CCCN1C3 | 653 nM | 106 nM | 92.8 nM |  |  |  |  | 
COc1cc2c3c(c4ccc(OC(C)=O)cc4c2cc1OC)[C@H](O)[C@@H]1CCCN1C3 | 1.7 nM | 0.2 nM | 1.5 nM | 39.3% | 54.9% | Non-toxic |  | 
Oc1ccc2c3c(c4ccccc4c2c1)CN1CCC[C@H]1[C@H]3O | 1960 nM | 458 nM | 354 nM |  |  |  |  | 
Oc1ccc2c3c(c4cc5c(cc4c2c1)OCO5)CN1CCC[C@H]1[C@H]3O | 25.5 nM | 134 nM | 54.4 nM |  |  |  |  | 
CC1(C)Oc2cc3c4c(c5ccc(O)cc5c3cc2O1)[C@H](O)[C@@H]1CCCN1C4 | 742 nM | 488 nM | 928 nM |  |  |  |  | 
CCOc1cc2c3c(c4ccc(O)cc4c2cc1OCC)[C@H](O)[C@@H]1CCCN1C3 | 10.9 nM | 1.2 nM | 0.7 nM | -10.6% | -3.1% | Non-toxic | Non-toxic | 
COc1cc2c(CBr)cc3ccc(OCc4ccccc4)cc3c2cc1OC |  |  |  |  |  |  | Non-toxic | Non-toxic
COc1cc2c3c(c4ccc(O)cc4c2cc1OC)[C@H](O)[C@@H]1CCCN1C3 [TYLOPHORIDICINE E] | 5.2 nM | 1.6 nM | 0.5 nM |  | 30.6% | Non-toxic | Toxic | 
